Assay outcomes from PubChem.
The list is not random: actives were taken first. Their share in the collection is about 2.2%.
DNA FID counter-1: compounds displacing fluorescent DNA intercalator, primary screen, artefact control for HCV NS3 helicase inhibitor project, biochemical, FID fluorescence; DNA fluorescent intercalator displacement; inhibition, % at 7.9 µM; hit rate 0.17% among 290,000;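 also: 0% = vehicle and 100% = reference compound; higher means more ethidium bromide displaced from hairpin DNA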
DAGLB inhibitor: DAGLB lipase inhibitors, primary screen, biochemical, fluorescence, HTS; Diacylglycerol lipase-beta (Homo sapiens), Q8NCG7; HEK293T DAGLB membrane lysate, EnzChek fluorogenic substrate; inhibition, % at 5.17 µM; hit rate 0.059% among 340,000; in the data active = inhibition above about 34%;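 also: 0% = enzyme with vehicle and 100% = wells lacking enzyme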
NS3 helicase inh: inhibitors of HCV NS3 helicase, primary screen, biochemical, Cy5 molecular beacon fluorescence; NS3 helicase DNA unwinding; hit rate 0.56% among 290,000; inhibition, % at 10.9 µM;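 active = inhibition above the mean of all tested compounds plus 3 SD, set per campaign, cut at about 35% in these data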;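 also: 0% = DMSO wells and 100% = thioflavine S control wells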
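test system = hepatitis C virus NS3 helicase domain fragment enzyme | reagent = annealed dual-labelled DNA beacon duplex, ATP-started | times = 1 h at 25 °C | detection = Cy5 fluorescence, 0 and 60 min reads | read-out basis = percent inhibition from t60/t0 fluorescence ratio | control set = DMSO and thioflavine S | replication = one well per compound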
GRK2 inh: compounds blocking aptamer binding on GRK2 – biochemical, human GRK2, bead flow cytometry, HTS, primary screen | hit rate 0.59% among 330,000 | inhibition of aptamer binding, % at 10 µM | AID 488847, 2010 | FAM-aptamer displacement from GRK2 | Beta-adrenergic receptor kinase 1 (Homo sapiens), P25098;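 active = inhibition of aptamer binding above 40%, roughly 3 SD of noise, on plates passing a quality check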;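 also: median bead fluorescence of bound FAM aptamer so fluorescent compounds give negative values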
GPR7 antag: GPR7 receptor antagonists, primary screen, cell-based, fluorescence, single concentration; GPR7-expressing cells, fluorescence antagonist assay; inhibition, % at 4.4 µM; hit rate 1.1% among 290,000; AID 1861, 2009; in the data active = inhibition above about 16%, passing the limit was not always enough;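 also: cells stimulated with the agonist NPW; 0% = agonist with vehicle and 100% = vehicle without agonist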
Target sequence (P48145 whole entry, looked up): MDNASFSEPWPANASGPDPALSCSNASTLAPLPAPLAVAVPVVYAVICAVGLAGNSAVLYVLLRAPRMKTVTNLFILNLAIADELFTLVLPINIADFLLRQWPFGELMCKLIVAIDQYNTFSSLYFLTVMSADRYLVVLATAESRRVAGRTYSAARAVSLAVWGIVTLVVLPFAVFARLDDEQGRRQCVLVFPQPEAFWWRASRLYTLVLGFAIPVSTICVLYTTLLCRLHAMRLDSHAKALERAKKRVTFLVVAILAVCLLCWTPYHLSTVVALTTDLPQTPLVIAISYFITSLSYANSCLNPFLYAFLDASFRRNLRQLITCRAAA
core dimer inh: inhibitors of HCV core protein dimerization, primary screen, biochemical, TR-FRET, high-throughput; inhibition, % at 5 µM; hit rate 0.33% among 300,000; TR-FRET GST/Flag-core106 dimerization, 1536-well;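 active = inhibition above the mean of all tested compounds plus 3 SD, set per screening campaign, cut at about 45% in these data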
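System: GST/Flag-tagged HCV core106 proteins. Incubation: compound-protein-antibody incubation 4 h at 22.5 °C. Technique: HTRF with 340 nm excitation, 617/671 nm emission. Medium: KF-containing HEPES buffer, pH 7.45, DTT, CHAPS, BSA. Read-out: inhibition (%) from 671 over 617 nm ratio. Also added: Eu(K)-anti-GST 90 ng/mL plus XL665-anti-Flag 1 µg/mL.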
NS3 helicase cf: HCV NS3 helicase inhibitors, retest, confirmation, biochemical, Cy5 molecular beacon fluorescence, triplicate; NS3 helicase DNA unwinding; hit rate 31% among 1,600; shares compounds with NS3 helicase inh; inhibition, % at 10.9 µM;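 active = inhibition above the mean of all tested compounds plus 3 SD, cutoff set per campaign, cut at about 36% in these data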
DNA FID counter-2: compounds displacing fluorescent DNA intercalator, artefact control for HCV NS3 helicase inhibitor project, biochemical, FID fluorescence, triplicate. shares compounds with NS3 helicase inh. inhibition, % at 7.9 µM. AID 1945, 2009. DNA fluorescent intercalator displacement. hit rate 4% among 1,600;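 also: 0% = vehicle and 100% = reference compound; higher means more displacement of ethidium bromide from the DNA hairpin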
FID counter DR: compounds displacing fluorescent intercalator from DNA, dose response, counter-screen for HCV NS3 helicase inhibitor project, biochemical, fluorescence; fluorescent intercalator displacement from DNA; shares compounds with NS3 helicase inh; IC50, µM; AID 2172, 2009; 120 tested, under 10 active; call rule not given here
* marks the source's active call; other numbers are inactive results; i = inactive; / = no result given. Rule as the data show it, unless noted: active = inhibition above about 37%; inactive = the rest.

SMILES	DNA FID counter-1	DAGLB inhibitor	NS3 helicase inh	GRK2 inh	GPR7 antag	core dimer inh	NS3 helicase cf	DNA FID counter-2	others
CCOC(=O)C1Nc2ccc(C(=O)O)cc2C2C=CCC12 (stereo unspecified)	-12	-1	54*	22	-11	0	67*	-16
N=C1/C(=C/c2ccc(OCc3ccccc3F)cc2)C(=O)N=C2SC(CC(=O)N3CCOCC3)=NN12	-33	-2	46*	0	10	4	42*	-6
COc1ccc(CCNC(=O)c2cc(-c3ccco3)nc3ccccc23)cc1	-31	/	53*	11	-3	65*	7	-17
CN(c1ccccc1)S(=O)(=O)c1cccc(C(=O)NCC(c2cccs2)N2CCOCC2)c1 (stereo unspecified)	/	-2	/	/	/	/	/	/
CC1(C)C2CCC(CN=C(N)CSS(=O)(=O)O)C1C2 (stereo unspecified)	/	-8	/	/	/	/	/	/
COc1ccccc1N1CCN(/N=C/c2ccc(O)c(O)c2)CC1	-19	/	37*	1	1	-4	-1	-7
CCCCC(CC)CN1CN(CC(CC)CCCC)CC(C)(N)C1 (stereo unspecified)	/	1	/	/	/	/	/	/
CC1CCCC(C)N1C(=O)COC(=O)/C=C/c1ccco1 (stereo unspecified)	/	3	/	9	/	/	/	/
c1ccc2c(c1)c1c(c3ccccc32)CN2CCCC2C1 (stereo unspecified)	/	-1	/	/	/	/	/	/
CC1CCCN(C(=O)c2cccc(S(=O)(=O)Nc3cc(C(F)(F)F)ccc3Cl)c2)C1 (stereo unspecified)	-43	16	44*	0	-2	11	57*	-39
O=C(Cn1cnc2ccccc21)N/N=C/c1ccccn1	2	3	2	0	24	-6	/	/
Cc1c(NC(=O)C(C)c2ccc(CC(C)C)cc2)c(=O)n(-c2ccccc2)n1C (stereo unspecified)	-38	-1	5	0	-6	2	/	/
Cc1occc1C(=O)NNC(=S)NC(=O)COc1ccc(Cl)cc1Cl	-19	-1	72*	0	-8	-4	58*	-6	FID counter DR=>79
CCN(CCO)c1ncnc2onc(-c3ccc(F)cc3)c12	-5	4	7	0	4	3	/	/
CCOC(=O)c1ccc(N=Cc2c(O)c3ccccc3oc2=O)cc1	-11	0	41*	3	1	10	-15	-3
Oc1c(/C=C/C=C/C=Nc2ccccc2)sc(=S)n1Cc1ccccc1	-11	/	44*	2	-8	50*	65*	33	FID counter DR=i
Cc1nn(-c2ccccc2)c2c1C1(C(=O)N(C)c3ccccc31)C(C#N)=C(N)O2 (stereo unspecified)	-22	2	42*	2	-3	-11	-21	-27
CCCN1CCN(S(=O)(=O)c2ccc3c(c2)NC(=O)C(C)C(=O)N3)CC1 (stereo unspecified)	-4	3	0	1	-7	-12	/	/
O=C(Nc1cccc(C(F)(F)F)c1)C(SCCO)c1ccccc1 (stereo unspecified)	0	4	-4	0	-4	-4	/	/
O=C(NNC(=S)NC(=O)c1ccccc1[N+](=O)[O-])c1ccccc1[N+](=O)[O-]	-8	2	0	0	-6	2	/	/
CCN1CCN(CC(=O)Nc2ccc(Cl)c(Cl)c2)C(=O)C1=O	-1	1	4	1	3	-2	/	/
COc1ccc(/C(O)=C2/C(=O)C(=O)N(c3ccccn3)C2c2ccc(C(C)C)cc2)cc1 (stereo unspecified)	-34	2	39*	/	-12	/	85*	-13	FID counter DR=>79
Cc1ccc(S(=O)(=O)CCC(=O)OCC(=O)NC(N)=O)cc1	-4	-1	-10	0	-10	-2	/	/
CCCCOc1ccc(-c2cn3ccccc3n2)cc1[N+](=O)[O-]	-4	0	12	0	-6	2	/	/
Cc1cc(NC(=O)CCC(=O)N(c2ccc(F)cc2)C(C(=O)NC2CCCC2)c2cccnc2)no1 (stereo unspecified)	-37	0	6	0	-3	5	/	/
SMILES	DNA FID counter-1	DAGLB inhibitor	NS3 helicase inh	GRK2 inh	GPR7 antag	core dimer inh	NS3 helicase cf	DNA FID counter-2	others
NS(=O)(=O)c1ccc2nc(NC(=O)c3ccc4ncsc4c3)sc2c1	-15	5	44*	2	-2	-2	42*	11	FID counter DR=>79
C(=C\c1ccco1)/C1=NN(c2ccccc2)C(c2ccco2)C1 (stereo unspecified)	-17	0	46*	0	-11	37	58*	8
COc1ccc(CCNC(=O)C(=O)NCC2OCCN2S(=O)(=O)c2ccccc2)cc1 (stereo unspecified)	-27	-2	37*	1	-5	14	-12	-47
O=C1CS/C(=N\N=C\c2ccco2)N1c1ccccc1	-15	2	41*	3	3	30	15	20
CC(C)CN1C(=O)C(=O)N(CC(=O)c2ccc3c(c2)OCO3)C1=O	/	0	/	1	/	-2	/	/
CCN1CCN(c2ccc(NC(=O)COc3ccccc3Cl)cc2)CC1	8	3	-6	5	-5	-5	/	/
C=CCSC1=N/C(=C\C=C\c2ccco2)C(=O)S1	-11	4	42*	21	6	65*	50*	19	FID counter DR=>79
COc1cc(/C=N/NC(N)=O)cc([N+](=O)[O-])c1O	2	0	39*	1	-7	-38	-12	5
Cc1ccc(OCC(=O)Nc2nnc(S(=O)(=O)N3CCC(C)CC3)s2)cc1	-34	6	36*	8	-13	36	-16	-6
CCN(C(=O)c1cc2c(s1)-c1ccccc1S(=O)(=O)C2)c1cc(OC)ccc1OC	-39	0	-18	0	0	13	/	/
COc1ccc(CCN2CC(=O)NC(=O)C2)cc1OC	/	1	/	/	/	/	/	/
COC(=O)C[C@H]1c2cc(C(F)(F)F)ccc2S(=O)(=O)N1Cc1ccccc1	/	-1	/	0	/	-21	/	/
O=C(O)c1cc(-c2ccc(/C=c3\sc4nc5ccc(Br)cc5n4c3=O)o2)ccc1Cl	-2	/	38*	19	-17	-46	73*	9
O=C(c1ccco1)N1CCN(C(=O)c2[nH]ncc2[N+](=O)[O-])CC1	-2	-5	37*	0	12	3	-17	6
COc1ccc(N2CC(C(=O)Nc3nnc(SCC(=O)NCC4CCCO4)s3)CC2=O)cc1 (stereo unspecified)	-24	4	17	0	1	-17	/	/
